Measured values taken from paper PMC4317336 (Journal of controlled release : official journal of the …, 2013).

Tested on: tumor biopsies from stage IV NB patients
Experiment: phage overlay binding assay on tumor biopsies from NB patients
Conditions: human NB sections, compared with Mallory Trichrome histology
Outline: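 Frozen sections (5 μm) from stage IV NB patient tumors in OCT, fixed 10 min at room temperature in 4% paraformaldehyde/PBS, washed twice in PBS, and blocked with serum-free protein block. Sections overlaid 1 h at 4°C with 10⁸ T.U./μl of each phage clone; insertless Fd-Tet phage as negative control. Bound phage detected with anti-bacteriophage antibody plus HRP polymer, then hematoxylin counterstain.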

For ALAAHKL [Phage #10], which “tumor component preferentially bound” value is on record?
The value was “preferentially bind to non-epithelial tumor components”.

For HSYWLSR [Phage #5], which “tumor component preferentially bound” value is on record?
The value was “preferentially bind to non-epithelial tumor components”.

How did the “tumor component preferentially bound” value turn out when KSFFLSH [Phage #14] was run?
Its value is “widely recognizes the whole NB masses”.

WSWPREL [Phage #8] was tested. Which “tumor component preferentially bound” value did it give?
The value was “preferentially bind to non-epithelial tumor components”.

With YEGLISR [Phage #1] as the substance, how does the “tumor component preferentially bound” value read?
Its value is “preferentially bind to non-epithelial tumor components”.
